From ChEMBL document CHEMBL3091313, “Amino acids derived benzoxazepines: design, synthesis and antitumor activity” (Bioorg Med Chem Lett, 2013)
Active and inactive are the calls of the source. The calls are words filed in the database; no cut-off is given here.

What was measured:
MDA-MB-231 [1] = assay: Cell cycle arrest in human MDA-MB-231 cells assessed as accumulation at G2 phase at 1 uM after 24 hrs using propidium iodide staining by flow cytometry (reference value: 18.75 %); type: functional
MCF7 [2] = assay: Induction of apoptosis in human MCF7 cells assessed as DNA fragmentation after 24 hrs by ELISA; type: functional, cell-based
Procedure, shortened: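 MCF-7 cells were treated with compound, with 4-OHT alongside. DNA fragmentation was quantified after 24 h and expressed relative to a positive control set at 100%. Data are mean ± SEM of three independent experiments.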

MCF7 [3] = assay: Cell cycle arrest in human MCF7 cells assessed as accumulation at G1 phase at 3 uM after 24 hrs using propidium iodide staining by flow cytometry (reference value: 67.73 %); type: functional
MCF7 [4] = assay: Induction of apoptosis in human MCF7 cells assessed as early apoptotic cells at 3 uM after 24 hrs using annexin V/PI staining by flow cytometry (reference value: 3.19 %); type: functional
MDA-MB-231 [5] = assay: Cell cycle arrest in human MDA-MB-231 cells assessed as apoptosis at 3 uM after 24 hrs using propidium iodide staining by flow cytometry (reference value: 0.10 %); type: functional
MCF7 [6] = assay: Cell cycle arrest in human MCF7 cells assessed as accumulation at S phase at 1 uM after 24 hrs using propidium iodide staining by flow cytometry (reference value: 24.81 %); type: functional
MCF7 [7] = assay: Cell cycle arrest in human MCF7 cells assessed as accumulation at G2 phase at 3 uM after 24 hrs using propidium iodide staining by flow cytometry (reference value: 7.46 %); type: functional
MCF7 [8] = assay: Cell cycle arrest in human MCF7 cells assessed as accumulation at S phase at 5 uM after 24 hrs using propidium iodide staining by flow cytometry (reference value: 24.81 %); type: functional
MCF7 [9] = assay: Induction of apoptosis in human MCF7 cells assessed as early apoptotic cells at 1 uM after 24 hrs using annexin V/PI staining by flow cytometry (reference value: 3.19 %); type: functional
MCF7 [10] = assay: Cell cycle arrest in human MCF7 cells assessed as decrease in E2F mRNA level at 1 to 5 uM after 12 hrs by QRT-PCR method; type: functional, cell-based
MCF7 [11] = assay: Cell cycle arrest in human MCF7 cells assessed as accumulation at G2 phase at 5 uM after 24 hrs using propidium iodide staining by flow cytometry (reference value: 7.46 %); type: functional
MDA-MB-231 [12] = assay: Cell cycle arrest in human MDA-MB-231 cells assessed as apoptosis at 1 uM after 24 hrs using propidium iodide staining by flow cytometry (reference value: 0.10 %); type: functional
MCF7 [13] = assay: Cell cycle arrest in human MCF7 cells assessed as apoptosis at 5 uM after 24 hrs using propidium iodide staining by flow cytometry (reference value: 0.06 %); type: functional
MCF7 [14] = assay: Induction of apoptosis in human MCF7 cells assessed as late apoptotic cells at 1 uM after 24 hrs using annexin V/PI staining by flow cytometry (reference value: 6.46 %); type: functional
Procedure, shortened: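 MCF-7 cells were exposed to vehicle or the indicated compound concentrations for 24 h. Phosphatidylserine exposure was then measured by flow cytometry after staining with FITC-labelled Annexin V and propidium iodide. Apoptotic cell fractions were read from dot plots relative to vehicle.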

MCF7 [15] = assay: Cell cycle arrest in human MCF7 cells assessed as apoptosis at 1 uM after 24 hrs using propidium iodide staining by flow cytometry (reference value: 0.06 %); type: functional
MCF7 [16] = assay: Cell cycle arrest in human MCF7 cells assessed as accumulation at G2 phase at 1 uM after 24 hrs using propidium iodide staining by flow cytometry (reference value: 7.46 %); type: functional
[17] = Safety index, ratio of IC50 for HEK293 cells to IC50 for human MCF7 cells; type: toxicity, cell-based; conditions: HEK293 cells versus MCF7 cells, read-out: Ratio IC50
Procedure, shortened: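 Cell death was assessed by MTT assay after 72 h exposure. The ratio was calculated as the HEK-293 IC50 divided by the MCF-7 EC50.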

MDA-MB-231 [18] = assay: Cell cycle arrest in human MDA-MB-231 cells assessed as accumulation at G1 phase at 5 uM after 24 hrs using propidium iodide staining by flow cytometry (reference value: 52.67 %); type: functional
HEK293 = assay: Cytotoxicity against HEK293 cells after 24 hrs by MTT assay; type: cell-based; conditions: Homo sapiens, HEK293, 72 h; in the assay text read “after 72 hrs” for “after 24 hrs”
MCF7 [19] = assay: Induction of apoptosis in human MCF7 cells assessed as reduction in cell viability at 5 uM after 24 hrs by MTT assay in presence of zIEDT-FMK; type: functional, cell-based
MDA-MB-231 [20] = assay: Antiproliferative activity against human MDA-MB-231 cells after 72 hrs by MTT assay; type: functional, cell-based; conditions: MDA-MB-231, 72 h
Procedure, shortened: (§1)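 MCF-7 (ER+ve) and MDA-MB-231 (ER-ve) breast cancer cells were exposed to compound or vehicle. Viability was read by MTT and expressed as % cell death versus vehicle, with 4-hydroxytamoxifen as positive control. IC50 came from three independent experiments, each in triplicate.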

MCF7 [21] = assay: Cell cycle arrest in human MCF7 cells assessed as increase in p21 protein level at 5 uM after 12 to 24 hrs by immunoblotting method; type: functional, cell-based
MCF7 [22] = assay: Induction of apoptosis in human MCF7 cells assessed as reduction in cell viability at 5 uM after 24 hrs by MTT assay in presence of zVAD-FMK; type: functional, cell-based
MCF7 [23] = assay: Cell cycle arrest in human MCF7 cells assessed as increase in p27 protein level at 5 uM after 12 to 24 hrs by immunoblotting method; type: functional, cell-based
MCF7 [24] = assay: Cell cycle arrest in human MCF7 cells assessed as decrease in cyclin D1 protein level at 5 uM after 12 to 24 hrs by immunoblotting method; type: functional, cell-based
MCF7 [25] = assay: Induction of apoptosis in human MCF7 cells assessed as early apoptotic cells at 5 uM after 24 hrs using annexin V/PI staining by flow cytometry (reference value: 3.19 %); type: functional
MCF7 [26] = assay: Cell cycle arrest in human MCF7 cells assessed as accumulation at S phase at 3 uM after 24 hrs using propidium iodide staining by flow cytometry (reference value: 24.81 %); type: functional
MCF7 [27] = assay: Cell cycle arrest in human MCF7 cells assessed as decrease in cyclin D1 mRNA level at 1 to 5 uM after 12 hrs by QRT-PCR method; type: functional, cell-based
MDA-MB-231 [28] = assay: Cell cycle arrest in human MDA-MB-231 cells assessed as apoptosis at 5 uM after 24 hrs using propidium iodide staining by flow cytometry (reference value: 0.10 %); type: functional
MCF7 [29] = assay: Cell cycle arrest in human MCF7 cells assessed as accumulation at G1 phase at 1 uM after 24 hrs using propidium iodide staining by flow cytometry (reference value: 67.73 %); type: functional
MDA-MB-231 [30] = assay: Antiproliferative activity against human MDA-MB-231 cells after 48 hrs by MTT assay; type: functional, cell-based; conditions: MDA-MB-231, 48 h; procedure, shortened: as §1
Mus musculus = assay: Toxicity in human MCF7 cells xenografted athymic nude mouse assessed as change in body weight at 16 mg/kg/day, po for 21 days measured up to 21 days relative to vehicle-treated control; type: organism-based; set-up: route oral; conditions: in vivo, 504 h
MCF7 [31] = assay: Induction of apoptosis in human MCF7 cells assessed as PARP cleavage after 6 to 24 hrs by densitometry; type: functional, cell-based
Procedure, shortened: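 Lysates from treated MCF-7 cells were immunoblotted for PARP, and cleaved PARP was quantified by densitometry. Data are mean ± SEM of three independent experiments.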

MCF7 [32] = assay: Antiproliferative activity against human MCF7 cells after 48 hrs by MTT assay; type: functional, cell-based; conditions: MCF7, 48 h; procedure, shortened: as §1

Cc1ccc(S(=O)(=O)N2Cc3ccccc3OC[C@@H]2Cc2ccc(OCCN3CCCCCC3)cc2)cc1.Cl
Activity (MDA-MB-231 [1]): 7.46%
Activity (MCF7 [2]): Dose-dependent effect
Activity (MCF7 [3]): 86.96%
Activity (MCF7 [4]): 20.74%
Activity (MDA-MB-231 [5]): 3.61%
Activity (MCF7 [6]): 18.93%
Activity (MCF7 [7]): 6.86%
Activity (MCF7 [8]): 7.34%
Activity (MCF7 [9]): 15.13%
Activity (MCF7 [10]): Active
Activity (MCF7 [11]): 6.44%
Activity (MDA-MB-231 [12]): 0.6%
Activity (MCF7 [13]): 2.86%
Activity (MCF7 [14]): 20.15%
Activity (MCF7 [15]): 2.59%
Activity (MCF7 [16]): 6.97%
selectivity ratio [17]: 16.4
Activity (MDA-MB-231 [18]): 75.82%
IC50 (HEK293): 30 µM
Activity (MCF7 [19]): Active
IC50 (MDA-MB-231 [20]): 4.6 µM
Activity (MCF7 [21]): Active
Activity (MCF7 [22]): Active
Activity (MCF7 [23]): Active
Activity (MCF7 [24]): Active
Activity (MCF7 [25]): 42.51%
Activity (MCF7 [26]): 6.18%
Activity (MCF7 [27]): Active
Activity (MDA-MB-231 [28]): 1.47%
Activity (MCF7 [29]): 74.1%
IC50 (MDA-MB-231 [30]): 5.45 µM
Activity (Mus musculus): Non-toxic
Activity (MCF7 [31]): Dose-dependent effect
IC50 (MCF7 [32]): 3.55 µM
